Assay results taken from ChEMBL document CHEMBL3526146, “In vitro and in vivo metabolism and pharmacokinetics of BMS-562086, a potent and orally bioavailable corticotropin-releasing factor-1 receptor antagonist” (Drug Metab Dispos, 2012).

Tests used:
[1] = Drug metabolism in rat hepatocytes assessed as DPH-124921 metabolite level at 25 uM after 3 hrs by LC-MS/MS analysis; format: ADME, cell-based, Hepatocyte
Procedure, shortened: (§1)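 Hepatocytes checked for viability by trypan blue exclusion, then diluted in Krebs-Henseleit buffer to 1.0 × 10^6 cells/ml. Incubated in duplicate with 25 µM compound at 37°C for 3 h on an orbital shaker (80 rpm) under 95/5 O2/CO2. Negative control had no cells. Stopped with ice-cold acetonitrile, sonicated, centrifuged; supernatant analysed by LC/MS/MS.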

[2] = Drug metabolism in beagle dog hepatocytes assessed as DPH-124921 metabolite level at 25 uM after 3 hrs by LC-MS/MS analysis; format: ADME, cell-based, Canis lupus familiaris, Hepatocyte
Procedure, shortened: (§2)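 Mouse, rat, dog, monkey and human hepatocytes (trypan blue viability checked) at 1.0×10^6 cells/ml in Krebs-Henseleit buffer were incubated with 25 µM compound, in duplicate. Conditions were 37°C, 95/5 O2/CO2, orbital shaking, 3 h. 7-Ethoxycoumarin and 7-hydroxycoumarin (100 µM) served as positive controls, with a cell-free negative control. Reactions were quenched with ice-cold acetonitrile, then sonicated and centrifuged; supernatants were analysed by LC/MS/MS.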

[3] = Drug metabolism in human cryopreserved hepatocytes assessed as DPH-124921 metabolite level at 25 uM after 3 hrs by LC-MS/MS analysis; format: ADME, cell-based, Hepatocyte; procedure, shortened: as §1
[4] = Drug metabolism in mouse hepatocytes assessed as BMS-572273 metabolite level at 25 uM after 3 hrs by LC-MS/MS analysis; format: ADME, cell-based, Hepatocyte; procedure, shortened: as §1
[5] = Drug metabolism in beagle dog hepatocytes assessed as BMS-572273 metabolite level at 25 uM after 3 hrs by LC-MS/MS analysis; format: ADME, cell-based, Canis lupus familiaris, Hepatocyte; procedure, shortened: as §2
[6] = Drug metabolism in cynomolgus monkey cryopreserved hepatocytes assessed as BMS-572273 metabolite level at 25 uM after 3 hrs by LC-MS/MS analysis; format: ADME, cell-based, Macaca fascicularis, Hepatocyte; procedure, shortened: as §2
Liver microsome [7] = assay: Drug metabolism in dog liver microsomes at 100 uM after 1 hr in presence of NADPH; format: ADME, Canis lupus familiaris
Procedure, shortened: (§3)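 Liver microsomes (1 mg/ml protein) in 100 mM phosphate buffer with 100 µM test compound. Reaction started by adding NADPH (1 mM), then run at 37°C for 1 h in a shaking water bath, in duplicate. Controls lacked microsomal protein or NADPH; 7-ethoxycoumarin (100 µM) was the positive control. Metabolites identified by LC/MS/MS.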

[8] = Drug metabolism in cynomolgus monkey liver microsomes at 100 uM after 1 hr in presence of NADPH; format: ADME, Macaca fascicularis
Procedure, shortened: (§4)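 Mouse, rat, dog, monkey and human liver microsomes (1 mg/ml protein) were incubated with 100 µM compound in 100 mM phosphate buffer. Reactions were started with 1 mM NADPH and run 1 h at 37°C in duplicate. Controls lacked protein or NADPH, plus a 7-ethoxycoumarin (100 µM) positive control. Metabolites were identified by LC/MS/MS.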

[9] = Drug metabolism in mouse liver microsomes assessed as DPH-123554 metabolite level at 100 uM after 1 hr in presence of NADPH; format: ADME; procedure, shortened: as §3
Liver microsome [10] = assay: Drug metabolism in beagle dog liver microsomes assessed as DPH-123554 metabolite level at 100 uM after 1 hr in presence of NADPH; format: ADME, Canis lupus familiaris; procedure, shortened: as §4
[11] = Drug metabolism in cynomolgus monkey liver microsomes assessed as DPH-123554 metabolite level at 100 uM after 1 hr in presence of NADPH; format: ADME, Macaca fascicularis; procedure, shortened: as §4
Liver microsome [12] = assay: Drug metabolism in human liver microsomes assessed as DPH-123554 metabolite level at 100 uM after 1 hr in presence of NADPH; format: ADME; procedure, shortened: as §3
[13] = Drug metabolism in mouse liver microsomes assessed as DPH-124921 metabolite level at 100 uM after 1 hr in presence of NADPH; format: ADME; procedure, shortened: as §3
Liver microsome [14] = assay: Drug metabolism in dog liver microsomes assessed as DPH-124921 metabolite level at 100 uM after 1 hr in presence of NADPH; format: ADME, Canis lupus familiaris; procedure, shortened: as §4
Liver microsome [15] = assay: Drug metabolism in human liver microsomes assessed as DPH-124921 metabolite level at 100 uM after 1 hr in presence of NADPH; format: ADME; procedure, shortened: as §3
Liver microsome [16] = assay: Drug metabolism in rat liver microsomes assessed as BMS-572273 metabolite level at 100 uM after 1 hr in presence of NADPH; format: ADME; procedure, shortened: as §3
[17] = Drug metabolism in cynomolgus monkey liver microsomes assessed as BMS-572273 metabolite level at 100 uM after 1 hr in presence of NADPH; format: ADME, Macaca fascicularis; procedure, shortened: as §4
Hepatocyte = assay: Detection of compound level in mouse hepatocytes treated with 25 uM of BMS-562086 after 3 hrs by LC-MS/MS analysis; format: ADME, cell-based; procedure, shortened: as §2
[18] = Detection of compound level in cynomolgus monkey cryopreserved hepatocytes treated with 25 uM of BMS-562086 after 3 hrs by LC-MS/MS analysis; format: ADME, cell-based, Macaca fascicularis, Hepatocyte; procedure, shortened: as §2
[19] = Retention time of the compound by HPLC method; format: physicochemical
[20] = Drug metabolism in mouse hepatocytes at 25 uM after 3 hrs by LC-MS/MS analysis; format: ADME, cell-based, Hepatocyte; procedure, shortened: as §1
[21] = Drug metabolism in rat hepatocytes at 25 uM after 3 hrs by LC-MS/MS analysis; format: ADME, cell-based, Hepatocyte; procedure, shortened: as §1
[22] = Drug metabolism in beagle dog hepatocytes at 25 uM after 3 hrs by LC-MS/MS analysis; format: ADME, cell-based, Canis lupus familiaris, Hepatocyte; procedure, shortened: as §2
[23] = Drug metabolism in cynomolgus monkey cryopreserved hepatocytes at 25 uM after 3 hrs by LC-MS/MS analysis; format: ADME, cell-based, Macaca fascicularis, Hepatocyte; procedure, shortened: as §2
[24] = Drug metabolism in human cryopreserved hepatocytes at 25 uM after 3 hrs by LC-MS/MS analysis; format: ADME, cell-based, Hepatocyte; procedure, shortened: as §1
[25] = Drug metabolism in mouse hepatocytes assessed as DPH-123554 metabolite level at 25 uM after 3 hrs by LC-MS/MS analysis; format: ADME, cell-based, Hepatocyte; procedure, shortened: as §1
[26] = Drug metabolism in rat hepatocytes assessed as DPH-123554 metabolite level at 25 uM after 3 hrs by LC-MS/MS analysis; format: ADME, cell-based, Hepatocyte; procedure, shortened: as §1
[27] = Drug metabolism in beagle dog hepatocytes assessed as DPH-123554 metabolite level at 25 uM after 3 hrs by LC-MS/MS analysis; format: ADME, cell-based, Canis lupus familiaris, Hepatocyte; procedure, shortened: as §2
[28] = Drug metabolism in mouse hepatocytes assessed as DPH-124921 metabolite level at 25 uM after 3 hrs by LC-MS/MS analysis; format: ADME, cell-based, Hepatocyte; procedure, shortened: as §1
[29] = Detection of compound level in mouse liver microsomes treated with BMS-562086 by LC-MS/MS analysis
Liver microsome [30] = assay: Detection of compound level in rat liver microsomes treated with 100 uM of BMS-562086 after 1 hr by LC-MS/MS analysis
Liver microsome [31] = assay: Detection of compound level in human liver microsomes treated with 100 uM of BMS-562086 after 1 hr by LC-MS/MS analysis
Liver microsome [32] = assay: Detection of compound level in beagle dog liver microsomes treated with 100 uM of BMS-562086 after 1 hr by LC-MS/MS analysis
[33] = Detection of compound level in cynomolgus monkey liver microsomes treated with 100 uM of BMS-562086 after 1 hr by LC-MS/MS analysis

SMILES	Drug metabolism [1]	Drug metabolism [2]	Drug metabolism [3]	Drug metabolism [4]	Drug metabolism [5]	Drug metabolism [6]	Drug metabolism (Liver microsome [7])	Drug metabolism [8]	Drug metabolism [9]	Drug metabolism (Liver microsome [10])	Drug metabolism [11]	Drug metabolism (Liver microsome [12])	Drug metabolism [13]	Drug metabolism (Liver microsome [14])	Drug metabolism (Liver microsome [15])	Drug metabolism (Liver microsome [16])	Drug metabolism [17]	Drug metabolism (Hepatocyte)	Drug metabolism [18]	Retention_time [19]	other results
COc1ccc(-c2c(C)nn3c(O)nc(C)nc23)c(C)n1	metabolite_detected	metabolite_detected	metabolite_detected	metabolite_detected	metabolite_detected	metabolite_detected	metabolite_detected	metabolite_detected	metabolite_detected	metabolite_detected	metabolite_detected	metabolite_detected	metabolite_detected	metabolite_detected	metabolite_detected	metabolite_detected	metabolite_detected	metabolite_detected	metabolite_detected	25.6 min	Drug metabolism [20]: metabolite_detected; Drug metabolism [21]: metabolite_detected; Drug metabolism [22]: metabolite_detected; Drug metabolism [23]: metabolite_detected; Drug metabolism [24]: metabolite_detected; Drug metabolism [25]: metabolite_detected; Drug metabolism [26]: metabolite_detected; Drug metabolism [27]: metabolite_detected; Drug metabolism [28]: metabolite_detected; Drug metabolism [29]: metabolite_detected; Drug metabolism (Liver microsome [30]): metabolite_detected; Drug metabolism (Liver microsome [31]): metabolite_detected; Drug metabolism (Liver microsome [32]): metabolite_detected; Drug metabolism [33]: metabolite_detected
CC[C@@H](C)Nc1nc(C)nc2c(-c3ccc(OC)nc3C)c(C)nn12 [PEXACERFONT]	metabolite_detected	metabolite_detected	metabolite_detected	metabolite_detected	metabolite_detected	metabolite_detected	metabolite_detected	metabolite_detected	metabolite_detected	metabolite_detected	metabolite_detected	metabolite_detected	metabolite_detected	metabolite_detected	metabolite_detected	metabolite_detected	metabolite_detected	metabolite_detected	metabolite_detected	52.2 min	Drug metabolism [20]: metabolite_detected; Drug metabolism [21]: metabolite_detected; Drug metabolism [22]: metabolite_detected; Drug metabolism [23]: metabolite_detected; Drug metabolism [24]: metabolite_detected; Drug metabolism [25]: metabolite_detected; Drug metabolism [26]: metabolite_detected; Drug metabolism [27]: metabolite_detected; Drug metabolism [28]: metabolite_detected; Drug metabolism [29]: metabolite_detected; Drug metabolism (Liver microsome [30]): metabolite_detected; Drug metabolism (Liver microsome [31]): metabolite_detected; Drug metabolism (Liver microsome [32]): metabolite_detected; Drug metabolism [33]: metabolite_detected
CC[C@@H](C)Nc1nc(C)nc2c(-c3ccc(O)nc3C)c(C)nn12	metabolite_detected	metabolite_detected	metabolite_detected	metabolite_detected	metabolite_detected	metabolite_detected	metabolite_detected	metabolite_detected	metabolite_detected	metabolite_detected	metabolite_detected	metabolite_detected	metabolite_detected	metabolite_detected	metabolite_detected	metabolite_detected	metabolite_detected	metabolite_detected	metabolite_detected	32.1 min	Drug metabolism [20]: metabolite_detected; Drug metabolism [21]: metabolite_detected; Drug metabolism [22]: metabolite_detected; Drug metabolism [23]: metabolite_detected; Drug metabolism [24]: metabolite_detected; Drug metabolism [25]: metabolite_detected; Drug metabolism [26]: metabolite_detected; Drug metabolism [27]: metabolite_detected; Drug metabolism [28]: metabolite_detected; Drug metabolism [29]: metabolite_detected; Drug metabolism (Liver microsome [30]): metabolite_detected; Drug metabolism (Liver microsome [31]): metabolite_detected; Drug metabolism (Liver microsome [32]): metabolite_detected; Drug metabolism [33]: metabolite_detected
